Measured values of several laboratories.
Each line is one published result; the experiments were not run side by side.
SRC: Proto-oncogene tyrosine-protein kinase Src (SRC, Homo sapiens, UniProt P12931)
ENAH: Protein enabled homolog (ENAH, UniProt Q8N8S7)
DPP4: Dipeptidyl peptidase 4 (DPP4, Homo sapiens, UniProt P27487)

Cn1cc(-c2cccc(N3CCc4c(sc5c4CC(C)(C)C5)C3=O)c2CO)cc(Nc2ccncn2)c1=O  Ki (SRC; enzyme activity, inhibitor, FRET): > 3330 nM
CC(=O)N[C@@H](Cc1ccccc1Cl)C(=O)N1CCC[C@H]1C(=O)N1CCC[C@H]1C(=O)N1CCC[C@H]1C(=O)N1CCC[C@H]1C(=O)N[C@H](C(=O)N[C@@H](CCC(=O)O)C(=O)N[C@@H](CC(=O)O)C(=O)N[C@@H](CCC(=O)O)C(=O)N[C@@H](CC(C)C)C(N)=O)[C@@H](C)O  Kd (ENAH; binding, fluorescence): 1250 nM
O=C1C=CC(=O)N1CCCCCCCCCCCCCCCCCCN1CCCCC1  Ki (Acetylcholinesterase (ACHE, Homo sapiens, UniProt P22303); enzyme activity, inhibitor): 20400 nM
CC(C)[C@H](N)C(=O)N1CCC[C@H]1C(=O)N[C@H](C(=O)N1CCC[C@H]1C(=O)N[C@@H](CCC(=O)O)C(=O)O)C(C)C  IC50 (DPP4; enzyme activity, inhibitor, absorbance; pH 8): 83.4 µM
CC(=O)N[C@@H](Cc1ccccc1Cl)C(=O)N1CCC[C@H]1C(=O)N1CCC[C@H]1C(=O)N1CCC[C@H]1C(=O)N1CCC[C@H]1C(=O)N[C@H](C(=O)N[C@@H](CCC(=O)O)C(=O)N[C@@H](CC(=O)O)C(=O)N[C@@H](CC(=O)O)C(=O)N[C@@H](CC(C)C)C(N)=O)[C@@H](C)O  Kd (ENAH; binding, fluorescence): 3800 nM
CC(=O)P(=O)(O)OCCc1cn([C@H](Cc2ccccc2)C(=O)O)nn1  Ki (1-deoxy-D-xylulose-5-phosphate synthase (dxs, Escherichia coli, UniProt P77488); enzyme activity, inhibitor; with preincubation): 90 nM
CC(C)[C@H](N)C(=O)N1CCC[C@H]1C(=O)N[C@H](C(=O)N1CCC[C@H]1C(=O)N[C@@H](Cc1c[nH]c2ccccc12)C(=O)O)C(C)C  IC50 (DPP4; enzyme activity, inhibitor, absorbance; pH 8): 92.1 µM
Cn1cc(-c2cc(F)cc(N3CCn4c(cc5c4CCCC5)C3=O)c2CO)cc(Nc2ccc(N3CCN(C4COC4)CC3)cn2)c1=O  Ki (SRC; enzyme activity, inhibitor, FRET): 254 nM
CC[C@H]1NC(=O)[C@@H]2CSC(=N2)[C@H](Cc2ccccc2)N(C)C(=O)[C@@H]2CCCN2C(=O)[C@H](C(C)C)N(C)C(=O)[C@H](Cc2ccccc2)OC(=O)[C@H](C)[C@@H](C)NC(=O)[C@@H]([C@@H](C)O)NC(=O)[C@@H](CC(C)C)N(C)C(=O)[C@@H]2CSC1=N2  IC50 (DPP4; enzyme activity, inhibitor): 245 µM
CC(=O)N[C@@H](Cc1ccccc1Cl)C(=O)N1CCC[C@H]1C(=O)N1CCC[C@H]1C(=O)N1CCC[C@H]1C(=O)N1CCC[C@H]1C(=O)O  Kd (ENAH; binding, fluorescence): 9900 nM
NC(=S)c1cn(C2OC(CO)C(O)C2O)c2ncnc(N)c12 (stereo not drawn)  Kd (Activin receptor type-1 (ACVR1, Homo sapiens, UniProt Q04771); thermal stability, DSF): < 1000 nM
CC(C)[C@H](N)C(=O)N1CCC[C@H]1C(=O)N[C@H](C(=O)N1CCC[C@H]1C(=O)N[C@@H](CCCNC(=N)N)C(=O)O)C(C)C  IC50 (DPP4; enzyme activity, inhibitor, absorbance; pH 8): 118 µM
CC(=O)N[C@@H](CO)C(=O)N[C@@H](Cc1ccccc1)C(=O)N[C@@H](CCC(=O)O)C(=O)N[C@@H](Cc1ccccc1Cl)C(=O)N1CCC[C@H]1C(=O)N1CCC[C@H]1C(=O)N1CCC[C@H]1C(=O)N1CCC[C@H]1C(=O)N[C@H](C(=O)N[C@@H](CCC(=O)O)C(=O)N[C@@H](CC(=O)O)C(=O)N[C@@H](CCC(=O)O)C(=O)N[C@@H](CC(C)C)C(N)=O)[C@@H](C)O  Kd (ENAH; binding, fluorescence): 790 nM
CC(C)[C@H](N)C(=O)N1CCC[C@H]1C(=O)N[C@H](C(=O)N1CCC[C@H]1C(=O)N[C@@H](CC(N)=O)C(=O)O)C(C)C  IC50 (DPP4; enzyme activity, inhibitor, absorbance; pH 8): 88.7 µM
c1ccc(Nc2cccc3ccccc23)cc1  Kd (lush (Drosophila melanogaster, UniProt O02372); binding): 650 nM
